What all share (settings): stereoisomer not certain
Experiment [1] has as its target T1, OR2B3 (Homo sapiens) (UniProt O76000).
T1 sequence (whole entry): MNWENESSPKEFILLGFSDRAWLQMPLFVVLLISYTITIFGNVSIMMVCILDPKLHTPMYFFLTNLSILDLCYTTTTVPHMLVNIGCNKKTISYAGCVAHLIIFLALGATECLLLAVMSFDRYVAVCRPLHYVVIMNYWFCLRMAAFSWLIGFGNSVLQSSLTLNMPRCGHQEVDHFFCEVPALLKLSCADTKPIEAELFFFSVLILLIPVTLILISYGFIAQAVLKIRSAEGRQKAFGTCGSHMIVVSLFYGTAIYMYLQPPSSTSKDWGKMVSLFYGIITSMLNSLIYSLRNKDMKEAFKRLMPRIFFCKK
In a few lines:
(§1)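 Each receptor–molecule pair is labelled responsive or non-responsive (inactive) according to whether the original authors judged the measured signal statistically different from baseline. The data were taken from the main text and supplementary material of published papers and checked for typos and inconsistencies. Assay methods differed by source, with transient luciferase assays in mammalian cell lines being common.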

For experiment [2], the system named is T2, OR2A7.
T2 sequence (whole entry): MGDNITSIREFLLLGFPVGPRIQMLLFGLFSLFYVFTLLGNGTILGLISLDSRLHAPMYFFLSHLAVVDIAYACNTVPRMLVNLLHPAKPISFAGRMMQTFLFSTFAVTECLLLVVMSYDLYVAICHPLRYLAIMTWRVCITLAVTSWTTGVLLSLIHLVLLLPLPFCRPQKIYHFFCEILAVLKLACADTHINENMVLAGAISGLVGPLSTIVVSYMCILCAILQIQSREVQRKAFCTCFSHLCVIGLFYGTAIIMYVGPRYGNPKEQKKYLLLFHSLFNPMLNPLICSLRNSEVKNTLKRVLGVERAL
In a few lines:
as §1

Experiment [3] deals with T3, OR2AE1 (Homo sapiens) (UniProt Q8NHA4).
T3 sequence (whole entry): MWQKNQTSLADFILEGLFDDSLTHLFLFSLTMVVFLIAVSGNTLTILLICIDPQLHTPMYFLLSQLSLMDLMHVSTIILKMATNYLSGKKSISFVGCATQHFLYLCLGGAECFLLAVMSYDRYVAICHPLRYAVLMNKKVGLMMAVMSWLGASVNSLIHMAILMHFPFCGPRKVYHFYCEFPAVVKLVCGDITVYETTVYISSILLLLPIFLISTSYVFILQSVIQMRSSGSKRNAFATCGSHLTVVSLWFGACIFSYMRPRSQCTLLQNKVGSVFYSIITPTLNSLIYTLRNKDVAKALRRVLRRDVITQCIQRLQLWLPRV
A digest of the protocol:
as §1

Experiment [4] has as its target T4, OR2AG1 (Homo sapiens) (UniProt Q9H205).
T4 sequence (whole entry): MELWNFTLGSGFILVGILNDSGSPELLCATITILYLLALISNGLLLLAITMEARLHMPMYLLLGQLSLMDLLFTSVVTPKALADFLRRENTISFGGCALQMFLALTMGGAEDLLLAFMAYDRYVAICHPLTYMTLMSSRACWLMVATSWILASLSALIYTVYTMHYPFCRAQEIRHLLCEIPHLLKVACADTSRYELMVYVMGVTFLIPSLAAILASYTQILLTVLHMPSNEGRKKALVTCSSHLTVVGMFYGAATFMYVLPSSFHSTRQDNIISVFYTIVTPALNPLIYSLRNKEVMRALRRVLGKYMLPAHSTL
A digest of the protocol:
as §1

Experiment [5] deals with T5, OR2AG2 (Homo sapiens) (UniProt A6NM03).
T5 sequence (whole entry): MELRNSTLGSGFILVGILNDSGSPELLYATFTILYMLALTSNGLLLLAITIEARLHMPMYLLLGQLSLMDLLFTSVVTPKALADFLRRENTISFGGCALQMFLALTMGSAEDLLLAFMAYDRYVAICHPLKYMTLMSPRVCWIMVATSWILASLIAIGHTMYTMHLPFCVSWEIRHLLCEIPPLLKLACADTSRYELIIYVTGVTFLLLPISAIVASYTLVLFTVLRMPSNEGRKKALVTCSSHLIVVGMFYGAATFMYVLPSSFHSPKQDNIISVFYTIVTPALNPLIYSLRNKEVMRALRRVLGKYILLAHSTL
A digest of the protocol:
as §1

Experiment [6] deals with T6, OR2AK2 (Homo sapiens) (UniProt Q8NG84).
T6 sequence (whole entry): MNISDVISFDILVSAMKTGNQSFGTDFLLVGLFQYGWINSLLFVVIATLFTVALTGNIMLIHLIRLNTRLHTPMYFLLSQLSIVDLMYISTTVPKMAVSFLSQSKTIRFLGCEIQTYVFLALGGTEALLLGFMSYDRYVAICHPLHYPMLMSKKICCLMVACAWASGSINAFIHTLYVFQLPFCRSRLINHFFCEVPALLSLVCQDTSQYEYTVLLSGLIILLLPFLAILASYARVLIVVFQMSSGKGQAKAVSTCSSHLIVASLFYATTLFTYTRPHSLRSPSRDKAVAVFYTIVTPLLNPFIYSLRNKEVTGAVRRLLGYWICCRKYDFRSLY
In a few lines: as §1

Experiment [7] addresses T7, OR2AP1 (Homo sapiens) (UniProt Q8NGE2).
T7 sequence (whole entry): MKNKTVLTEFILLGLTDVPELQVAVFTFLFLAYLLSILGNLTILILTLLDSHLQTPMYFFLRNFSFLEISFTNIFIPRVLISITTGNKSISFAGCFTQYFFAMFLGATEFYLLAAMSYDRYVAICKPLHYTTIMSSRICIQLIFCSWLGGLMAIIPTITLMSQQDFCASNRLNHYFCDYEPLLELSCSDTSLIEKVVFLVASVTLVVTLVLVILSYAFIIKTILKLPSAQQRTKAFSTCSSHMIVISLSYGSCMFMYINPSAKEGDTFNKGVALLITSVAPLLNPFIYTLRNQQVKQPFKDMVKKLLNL
A digest of the protocol: as §1

For experiment [8], the target named is T8, OR2AT4 (Homo sapiens) (UniProt A6NND4).
T8 sequence (whole entry): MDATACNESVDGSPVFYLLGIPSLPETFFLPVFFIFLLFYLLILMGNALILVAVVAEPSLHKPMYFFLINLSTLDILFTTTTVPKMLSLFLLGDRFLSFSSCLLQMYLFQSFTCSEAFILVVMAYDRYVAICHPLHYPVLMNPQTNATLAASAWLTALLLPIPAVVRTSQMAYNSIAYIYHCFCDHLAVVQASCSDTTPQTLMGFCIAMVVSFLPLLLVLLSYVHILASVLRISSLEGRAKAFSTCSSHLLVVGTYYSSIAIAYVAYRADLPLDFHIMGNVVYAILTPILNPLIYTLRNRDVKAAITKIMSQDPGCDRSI
In a few lines: as §1

Experiment [9] deals with T9, OR2B11 (Homo sapiens) (UniProt Q5JQS5).
T9 sequence (whole entry): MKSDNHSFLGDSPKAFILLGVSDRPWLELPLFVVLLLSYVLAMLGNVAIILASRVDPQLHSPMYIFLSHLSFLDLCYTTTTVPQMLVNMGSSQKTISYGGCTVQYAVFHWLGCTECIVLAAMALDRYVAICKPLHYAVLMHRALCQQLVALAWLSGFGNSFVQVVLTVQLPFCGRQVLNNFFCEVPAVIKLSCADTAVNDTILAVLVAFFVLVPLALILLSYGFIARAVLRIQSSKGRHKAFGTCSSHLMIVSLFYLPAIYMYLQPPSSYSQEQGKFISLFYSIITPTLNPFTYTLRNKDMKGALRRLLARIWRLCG
In a few lines:
as §1

The target in experiment [10] is T10, OR2B2 (Homo sapiens) (UniProt Q9GZK3).
T10 sequence (whole entry): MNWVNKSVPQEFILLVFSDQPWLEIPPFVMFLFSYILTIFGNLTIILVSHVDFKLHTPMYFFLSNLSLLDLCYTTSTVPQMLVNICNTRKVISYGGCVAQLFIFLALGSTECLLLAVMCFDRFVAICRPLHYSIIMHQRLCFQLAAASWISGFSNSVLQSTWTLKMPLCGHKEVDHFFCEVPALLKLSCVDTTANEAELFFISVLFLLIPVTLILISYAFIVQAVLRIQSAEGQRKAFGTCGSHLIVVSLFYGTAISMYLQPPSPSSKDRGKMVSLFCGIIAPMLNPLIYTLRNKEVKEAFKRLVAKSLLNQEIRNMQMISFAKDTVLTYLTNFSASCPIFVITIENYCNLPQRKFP
In a few lines:
as §1

The target in experiment [11] is T11, OR2B6 (Homo sapiens) (UniProt P58173).
T11 sequence (whole entry): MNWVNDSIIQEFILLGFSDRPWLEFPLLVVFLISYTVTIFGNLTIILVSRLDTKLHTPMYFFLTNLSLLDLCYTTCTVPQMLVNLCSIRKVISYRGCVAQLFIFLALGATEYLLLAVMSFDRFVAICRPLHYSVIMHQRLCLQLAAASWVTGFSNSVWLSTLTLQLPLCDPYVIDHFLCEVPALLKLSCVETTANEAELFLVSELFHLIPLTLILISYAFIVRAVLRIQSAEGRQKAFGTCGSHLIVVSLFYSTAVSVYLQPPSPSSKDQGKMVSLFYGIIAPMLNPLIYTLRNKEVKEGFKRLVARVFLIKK
A digest of the protocol: as §1

For experiment [12], the system named is T12, OR2BB.
T12 sequence (whole entry): T9 sequence (whole entry) with V198M, G223D
In a few lines: as §1

The test system of experiment [13] is T13, OR2BB.
T13 sequence (whole entry): T9 sequence (whole entry) with V198M
In a few lines:
as §1
The source holds these as a separate data set.

Experiment [14] addresses T14, OR2C1 (Homo sapiens) (UniProt O95371).
T14 sequence (whole entry): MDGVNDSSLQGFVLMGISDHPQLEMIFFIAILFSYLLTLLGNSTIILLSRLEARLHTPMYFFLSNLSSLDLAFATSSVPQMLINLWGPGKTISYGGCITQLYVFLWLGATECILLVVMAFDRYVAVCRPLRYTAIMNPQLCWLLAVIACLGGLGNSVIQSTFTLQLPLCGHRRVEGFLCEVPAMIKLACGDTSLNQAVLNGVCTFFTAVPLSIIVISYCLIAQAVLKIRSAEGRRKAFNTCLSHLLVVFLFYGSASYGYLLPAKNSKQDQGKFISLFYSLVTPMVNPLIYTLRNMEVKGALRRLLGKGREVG
A digest of the protocol:
as §1

The subject of experiment [15] is T15, OR2C1.
T15 sequence (whole entry): T14 sequence (whole entry) with C149W
A digest of the protocol:
as §1

Experiment [16] addresses T16, OR2AJ1 (Homo sapiens) (UniProt Q8NGZ0).
T16 sequence (whole entry): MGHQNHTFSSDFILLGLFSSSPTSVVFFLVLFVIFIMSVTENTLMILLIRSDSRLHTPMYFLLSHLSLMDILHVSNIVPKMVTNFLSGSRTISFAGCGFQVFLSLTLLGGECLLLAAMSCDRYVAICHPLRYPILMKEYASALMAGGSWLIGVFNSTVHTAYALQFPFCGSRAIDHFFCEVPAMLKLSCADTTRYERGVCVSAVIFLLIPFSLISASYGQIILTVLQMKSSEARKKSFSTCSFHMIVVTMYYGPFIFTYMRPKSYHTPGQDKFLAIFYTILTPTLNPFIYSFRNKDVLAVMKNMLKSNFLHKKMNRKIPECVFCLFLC
A digest of the protocol:
as §1

Experiment [17] has as its system OR2C1. A digest of the protocol:
as §1
This is another data set of the same source.
Target sequence in this assay (as listed by the source): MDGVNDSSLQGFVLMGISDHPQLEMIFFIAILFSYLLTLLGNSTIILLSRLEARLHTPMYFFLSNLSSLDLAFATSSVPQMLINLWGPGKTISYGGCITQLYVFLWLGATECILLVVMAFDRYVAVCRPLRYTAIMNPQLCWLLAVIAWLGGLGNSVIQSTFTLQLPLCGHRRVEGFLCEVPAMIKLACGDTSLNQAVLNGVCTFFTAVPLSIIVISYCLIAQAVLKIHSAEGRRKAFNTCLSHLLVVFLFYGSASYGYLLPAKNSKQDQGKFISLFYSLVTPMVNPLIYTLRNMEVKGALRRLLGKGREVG

Experiment [18] relates to OR2C1. A digest of the protocol:
as §1
Target sequence in this assay (as listed by the source): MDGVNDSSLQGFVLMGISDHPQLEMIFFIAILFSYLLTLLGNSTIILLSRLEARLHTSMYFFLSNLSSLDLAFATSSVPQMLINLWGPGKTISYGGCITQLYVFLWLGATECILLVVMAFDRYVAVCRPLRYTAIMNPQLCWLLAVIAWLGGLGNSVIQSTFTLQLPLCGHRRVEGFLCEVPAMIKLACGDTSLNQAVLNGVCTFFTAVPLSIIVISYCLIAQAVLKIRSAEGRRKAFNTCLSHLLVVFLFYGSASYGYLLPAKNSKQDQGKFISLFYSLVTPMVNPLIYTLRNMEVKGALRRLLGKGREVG
The source holds these as a separate data set.

Positions count from the first letter of the chain named.
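Note: active if original authors judged signal statistically different from baseline.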

On to `CC(CC=O)c1ccc(C(C)(C)C)cc1` (centres undefined), for which the “odorant receptor agonist call” value in experiment [1] was “inactive”.

Turning to `CC1=C(O)C(=O)C(C)O1` (centres undefined), the “odorant receptor agonist call” value in [2], in [3], in experiment [4], in [5], in experiment [6] and in experiment [7] was “inactive” in each case. For the same molecule, the “odorant receptor agonist call” value in [8], in experiment [9], in experiment [10], in experiment [1], in [11] and in [12] was “inactive” throughout. Further, the “odorant receptor agonist call” value in experiment [13], in experiment [14] and in experiment [15] was “inactive” throughout.

With `CCCCCOC(=O)CCC`, the “odorant receptor agonist call” value in experiment [4] was “inactive”.

In the case of `CCCCCC(=O)C(C)C(C)=O` (centres undefined), the “odorant receptor agonist call” value in experiment [3], in experiment [4], in experiment [5], in experiment [16], in experiment [6] and in experiment [7] was “inactive” in each case. The “odorant receptor agonist call” value in [8], in experiment [9], in [10], in [1], in [11] and in experiment [14] was “inactive” each time.

As for `Cc1occc(=O)c1OC(=O)C(C)C`, the “odorant receptor agonist call” value in experiment [1] was “inactive”.

Take `CC(CO)CS` (centres undefined): the “odorant receptor agonist call” value in experiment [3], in experiment [4], in experiment [5], in experiment [16], in [6] and in experiment [7] was “inactive” in each case. For the same molecule, the “odorant receptor agonist call” value in experiment [8], in experiment [9], in [10], in experiment [1], in [11] and in [14] was “inactive” in each case.

With `CCC1OC(C)=C(O)C1=O` (centres undefined), the “odorant receptor agonist call” value in experiment [2], in experiment [3], in [4], in [5], in experiment [6] and in [7] was “inactive” each time. Moreover, the “odorant receptor agonist call” value in experiment [8], in [9], in [10], in experiment [1], in experiment [11] and in experiment [12] was “inactive” in each case. For the same molecule, the “odorant receptor agonist call” value in experiment [13], in experiment [14] and in experiment [15] was “inactive” each time.

For `CCCCC(S)C(C)CO` (centres undefined), the “odorant receptor agonist call” value in experiment [3], in [4], in [5], in experiment [16], in experiment [6] and in [7] was “inactive” each time. Besides, the “odorant receptor agonist call” value in [8], in [9], in [10], in [1], in experiment [11] and in [14] was “inactive” in each case.

As to `CCCCCCCCC(OC(C)=O)OC(C)=O`, in experiment [1], the “odorant receptor agonist call” value is “inactive”.

In the case of `CCCCCCCCS`, the “odorant receptor agonist call” value in experiment [17], in [15] and in [18] was “active” throughout.

`O=C([O-])C[SH2+]`: the “odorant receptor agonist call” value in experiment [15] is “active”.

The values above are taken from the M2OR odorant receptor database.
